The source made the active and inactive calls.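 How the source made its calls, unless noted: active means calcium signal cut by more than 3 SD below the full-agonist control yet still positive, in both repeats and the earlier primary screen; inactive means the rest.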

One assay deals with TRPC4 beta (transient receptor potential cation channel C4), mouse. The assay can be described thus: potentiation of DAMGO EC20 TRPC4 response – cell-based, Fluo-4, HEK293 TRPC4beta/mu-opioid, confirmation (AID 2555;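 active means primary screen hit whose calcium fluorescence ratio, in both repeats, exceeds the weak agonist control mean by 3 SD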). To be noted: DAMGO EC20, Fluo-4 calcium flux, at 10 µM; active compounds read high. In general terms: A change in cytosolic calcium serves as a functional read-out for many receptors and channels.
For `Cc1cc(-c2ccc(C)c(S(=O)(=O)NCCCN(Cc3ccccc3)C(C)C)c2)on1`, the result was inactive.

In the case of `CCc1nc(NCCc2ccccn2)c2nnn(Cc3ccccc3F)c2n1`, the outcome was inactive.

Regarding `Cc1sc2ncnc(NCC(C)(C)N3CCOCC3)c2c1C`, the outcome was inactive.

As to `Cc1ccc(N2CCN(c3ccc(NCc4nc5ccccc5n4C)cc3)CC2)cc1`, the result was inactive.

In the case of `COc1ccc(C(CNC(=O)CN2C(=O)NC3(CCCC3)C2=O)N(C)C)cc1` (stereo not given), the result was inactive.

With `Cc1cccc(NC(=S)NCC(c2cccnc2)N(C)C)c1C` (stereo not given), the result was inactive.

Regarding `Cc1ccccc1OCC(=O)NNC(=S)NC(=O)c1ccco1`, the result was inactive.

With `Cc1ccc(Sc2cc(C(=O)NCCN(C)C)c3ccccc3n2)cc1`, the result was inactive.

`O=C(O)c1ccc(-c2ccc(/C=c3/sc4nc5ccccc5n4c3=O)o2)cc1Cl`: the potentiation was 10% (active).

On to `Cc1ccccc1C(=O)NNC(=S)NC(=O)c1ccccc1`, for which the outcome was inactive.

Turning to `CN(C)C(CNC(=O)c1ccc2ccccc2n1)c1ccccc1` (stereo not given), the outcome was inactive.

Consider `Cc1cc(NC(=O)CN2CCc3ccccc3C2)nc2c1c(=O)oc1ccccc12`, for which the outcome was inactive.

As for `Cn1c(CN2CCN(c3cccc(Cl)c3)CC2)nc2ccccc21`, the outcome was inactive.

`CN(C)C(CNC(=O)c1cnc(Cl)c(Cl)c1)c1ccccc1` (stereo not given): the outcome was inactive.

As to `Cc1ccc(Cl)cc1NC(=O)CNCC(c1ccccc1)N(C)C` (stereo not given), the result was inactive.

Consider `CN(C)CCCN(C(=O)c1ccc(S(=O)(=O)N2CCOCC2)cc1)c1nc2ccc(F)cc2s1`, for which the outcome was inactive.

For `CN(C)CCN(C(=O)c1cccc2ccccc12)c1nc2cc3c(cc2s1)OCO3`, the result was inactive.

On to `Cc1ccc2c(C)c(C(=O)N(Cc3cccs3)C3CCS(=O)(=O)C3)oc2c1` (stereo not given), for which the outcome was inactive.

Regarding `CCN1CCN(c2c(Cl)cccc2NC(=O)c2ccc3nsnc3c2)CC1`, the potentiation was 14% (active).

As for `O=C(C1CCCN(Cc2ccncc2)C1)N1CCc2ccccc2C1` (stereo not given), the result was inactive.

As to `CCN(c1ccccc1)S(=O)(=O)c1ccc(C(=O)N(CCCN(C)C)c2nc3cc4c(cc3s2)OCO4)cc1`, the result was inactive.

Take `CC1CCCN(CCCNC(=O)c2ccc3c(c2)N(Cc2ccccc2F)C(=O)c2ccccc2S3(=O)=O)C1` (stereo not given): the result was inactive.

Turning to `O=C(Nc1nnc(-c2ccccc2Cl)o1)c1nc2ccccc2s1`, the outcome was inactive.

In the case of `COc1ccc(C(=O)NC(=S)NNC(=O)CCc2ccccc2)cc1`, the outcome was inactive.

As to `Cc1cc(-c2nn(-c3ccccc3F)cc2CNCCc2cnc[nH]2)c(C)s1`, the outcome was inactive.

With `Cc1ccc(C(=O)NC(=S)NNC(=O)c2ccccc2)cc1`, the result was inactive.

Turning to `Cc1csc2c(N3CCN(C(=O)NC(C)(C)C)CC3)ncnc12`, the outcome was inactive.

For the molecule `COC(=O)[C@@]1(Cc2ccc(F)cc2)[C@H]2c3cc(C(=O)N(C)C)n(CCc4ccccn4)c3C[C@H]2CN1C(=O)c1ccccc1`, the outcome was inactive.

`CN(CCc1ccccn1)C(=O)CC1C(=O)NCCN1Cc1ccccc1C(F)(F)F` (stereo not given): the outcome was inactive.

As for `COc1cc(/C=C/C(=O)c2ccc3c(c2)OCO3)cc(Cl)c1O`, the outcome was inactive.

For `CCn1c(N2CCN(C(=O)Nc3ccc(F)cc3)CC2)nc2ccccc21`, the result was inactive.

Take `O=S(=O)(c1ccccc1)c1nnn2c1nc(NC1CCN(Cc3ccccc3)CC1)c1cc(Cl)ccc12`: the outcome was inactive.

`CCOC(=O)c1oc2ccc(OC)cc2c1NC(=O)CN1CCN(C)CC1`: the result was inactive.

Take `C=CCn1c(CCNC(=O)C(C)(C)C)nc2ccccc21`: the result was inactive.

For `CCOC(=O)C1(CCOc2ccccc2)CCN(Cc2ccc3c(c2)OCCO3)CC1`, the result was inactive.

Turning to `Cc1cc(C)n(-c2nc(SCCN(C)C)c3c4c(sc3n2)CCCC4)n1`, the outcome was inactive.

For the molecule `COc1cc(OC)cc(C(=O)NC2CCCN(Cc3ccc(Cl)cc3)C2)c1` (stereo not given), the result was inactive.

As to `CN(C)C(CNC(=O)CCc1c[nH]c2ccccc12)c1ccccc1` (stereo not given), the result was inactive.

Consider `CCCCN(CC)CCCNC(=O)Cn1nc(Cc2ccncc2)c2ccccc2c1=O`, for which the result was inactive.

With `COC(=O)C1=C(C)N(Cc2ccccc2)C(=NCCc2ccccn2)N[C@H]1c1cccc(F)c1`, the result was inactive.

In a further assay the target is Short transient receptor potential channel 4 (Mus musculus) (UniProt Q9QUQ5). Briefly: blockers of DAMGO-evoked TRPC4 calcium flux – cell-based, Fluo4, HEK293 TRPC4beta/mu-opioid, confirmation (AID 2636). The following applies: at 10 µM; active compounds read high. Summed up: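 Test system – HEK293 cells stably co-expressing mouse TRPC4beta and mu-opioid receptor · Reagent – DAMGO agonist, submaximal followed by maximal addition · Technique – Fluo4 calcium flux fluorescence, kinetic read · Control set – no-compound wells and DAMGO maximal-stimulus wells · Doses – single final compound concentration of 10 µM · Timing – compound pre-incubation 110 s before DAMGO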
Sequence of Short transient receptor potential channel 4 (Mus musculus) (Q9QUQ5 whole entry, looked up): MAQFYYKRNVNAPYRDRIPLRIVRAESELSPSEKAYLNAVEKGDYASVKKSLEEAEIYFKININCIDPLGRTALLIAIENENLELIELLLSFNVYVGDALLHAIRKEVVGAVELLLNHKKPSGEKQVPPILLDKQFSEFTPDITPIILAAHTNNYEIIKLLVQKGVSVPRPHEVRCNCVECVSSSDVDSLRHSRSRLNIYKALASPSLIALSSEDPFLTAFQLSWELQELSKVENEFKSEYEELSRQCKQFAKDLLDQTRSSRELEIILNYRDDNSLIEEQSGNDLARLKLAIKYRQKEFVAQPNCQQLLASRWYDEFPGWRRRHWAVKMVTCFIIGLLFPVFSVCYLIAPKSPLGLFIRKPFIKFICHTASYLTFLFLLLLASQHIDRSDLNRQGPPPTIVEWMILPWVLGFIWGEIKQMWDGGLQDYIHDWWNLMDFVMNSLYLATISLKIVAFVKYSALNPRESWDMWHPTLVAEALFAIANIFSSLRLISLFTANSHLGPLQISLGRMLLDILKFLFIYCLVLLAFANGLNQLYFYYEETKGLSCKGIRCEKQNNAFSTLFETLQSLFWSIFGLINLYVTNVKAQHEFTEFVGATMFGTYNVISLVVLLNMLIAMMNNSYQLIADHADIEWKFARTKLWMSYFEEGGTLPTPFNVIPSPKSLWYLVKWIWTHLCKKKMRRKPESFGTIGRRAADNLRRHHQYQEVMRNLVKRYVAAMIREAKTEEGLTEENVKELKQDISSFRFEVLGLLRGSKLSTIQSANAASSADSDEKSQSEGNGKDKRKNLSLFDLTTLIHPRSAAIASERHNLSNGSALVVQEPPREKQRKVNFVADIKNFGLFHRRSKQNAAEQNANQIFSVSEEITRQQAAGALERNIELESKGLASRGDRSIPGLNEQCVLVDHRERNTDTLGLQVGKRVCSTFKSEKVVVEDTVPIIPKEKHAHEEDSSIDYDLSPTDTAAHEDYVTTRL
Take `Cc1cc(-c2ccc(C)c(S(=O)(=O)NCCCN(Cc3ccccc3)C(C)C)c2)on1`: the result was inactive.

As to `CCc1nc(NCCc2ccccn2)c2nnn(Cc3ccccc3F)c2n1`, the result was inactive.

In the case of `Cc1sc2ncnc(NCC(C)(C)N3CCOCC3)c2c1C`, the result was inactive.

For `Cc1ccc(N2CCN(c3ccc(NCc4nc5ccccc5n4C)cc3)CC2)cc1`, the result was inactive.

On to `COc1ccc(C(CNC(=O)CN2C(=O)NC3(CCCC3)C2=O)N(C)C)cc1` (stereo not given), for which the outcome was inactive.

Turning to `Cc1cccc(NC(=S)NCC(c2cccnc2)N(C)C)c1C` (stereo not given), the outcome was inactive.

Take `Cc1ccccc1OCC(=O)NNC(=S)NC(=O)c1ccco1`: the result was inactive.

As for `Cc1ccc(Sc2cc(C(=O)NCCN(C)C)c3ccccc3n2)cc1`, the result was inactive.

Take `O=C(O)c1ccc(-c2ccc(/C=c3/sc4nc5ccccc5n4c3=O)o2)cc1Cl`: the outcome was inactive.

In the case of `Cc1ccccc1C(=O)NNC(=S)NC(=O)c1ccccc1`, the result was inactive.

For `CN(C)C(CNC(=O)c1ccc2ccccc2n1)c1ccccc1` (stereo not given), the result was inactive.

Turning to `Cc1cc(NC(=O)CN2CCc3ccccc3C2)nc2c1c(=O)oc1ccccc12`, the result was inactive.

On to `Cn1c(CN2CCN(c3cccc(Cl)c3)CC2)nc2ccccc21`, for which the outcome was inactive.

Turning to `CN(C)C(CNC(=O)c1cnc(Cl)c(Cl)c1)c1ccccc1` (stereo not given), the result was inactive.

Consider `Cc1ccc(Cl)cc1NC(=O)CNCC(c1ccccc1)N(C)C` (stereo not given), for which the result was inactive.

With `CN(C)CCCN(C(=O)c1ccc(S(=O)(=O)N2CCOCC2)cc1)c1nc2ccc(F)cc2s1`, the outcome was inactive.

For the molecule `CN(C)CCN(C(=O)c1cccc2ccccc12)c1nc2cc3c(cc2s1)OCO3`, the outcome was inactive.

For the molecule `Cc1ccc2c(C)c(C(=O)N(Cc3cccs3)C3CCS(=O)(=O)C3)oc2c1` (stereo not given), the result was inactive.

As to `CCN1CCN(c2c(Cl)cccc2NC(=O)c2ccc3nsnc3c2)CC1`, the outcome was inactive.

`O=C(C1CCCN(Cc2ccncc2)C1)N1CCc2ccccc2C1` (stereo not given): the outcome was inactive.

In the case of `CCN(c1ccccc1)S(=O)(=O)c1ccc(C(=O)N(CCCN(C)C)c2nc3cc4c(cc3s2)OCO4)cc1`, the result was inactive.

Consider `CC1CCCN(CCCNC(=O)c2ccc3c(c2)N(Cc2ccccc2F)C(=O)c2ccccc2S3(=O)=O)C1` (stereo not given), for which the result was inactive.

On to `O=C(Nc1nnc(-c2ccccc2Cl)o1)c1nc2ccccc2s1`, for which the outcome was inactive.

`COc1ccc(C(=O)NC(=S)NNC(=O)CCc2ccccc2)cc1`: the outcome was inactive.

`Cc1cc(-c2nn(-c3ccccc3F)cc2CNCCc2cnc[nH]2)c(C)s1`: the result was inactive.

Regarding `Cc1ccc(C(=O)NC(=S)NNC(=O)c2ccccc2)cc1`, the result was inactive.

As to `Cc1csc2c(N3CCN(C(=O)NC(C)(C)C)CC3)ncnc12`, the outcome was inactive.

For the molecule `COC(=O)[C@@]1(Cc2ccc(F)cc2)[C@H]2c3cc(C(=O)N(C)C)n(CCc4ccccn4)c3C[C@H]2CN1C(=O)c1ccccc1`, the result was inactive.

Turning to `CN(CCc1ccccn1)C(=O)CC1C(=O)NCCN1Cc1ccccc1C(F)(F)F` (stereo not given), the outcome was inactive.

For `COc1cc(/C=C/C(=O)c2ccc3c(c2)OCO3)cc(Cl)c1O`, the result was inactive.

Consider `CCn1c(N2CCN(C(=O)Nc3ccc(F)cc3)CC2)nc2ccccc21`, for which the result was inactive.

As for `O=S(=O)(c1ccccc1)c1nnn2c1nc(NC1CCN(Cc3ccccc3)CC1)c1cc(Cl)ccc12`, the outcome was inactive.

As for `CCOC(=O)c1oc2ccc(OC)cc2c1NC(=O)CN1CCN(C)CC1`, the result was inactive.

For the molecule `C=CCn1c(CCNC(=O)C(C)(C)C)nc2ccccc21`, the result was inactive.

As for `CCOC(=O)C1(CCOc2ccccc2)CCN(Cc2ccc3c(c2)OCCO3)CC1`, the outcome was inactive.

For the molecule `Cc1cc(C)n(-c2nc(SCCN(C)C)c3c4c(sc3n2)CCCC4)n1`, the result was inactive.

For `COc1cc(OC)cc(C(=O)NC2CCCN(Cc3ccc(Cl)cc3)C2)c1` (stereo not given), the result was inactive.

On to `CN(C)C(CNC(=O)CCc1c[nH]c2ccccc12)c1ccccc1` (stereo not given), for which the result was inactive.

With `CCCCN(CC)CCCNC(=O)Cn1nc(Cc2ccncc2)c2ccccc2c1=O`, the result was inactive.

For `COC(=O)C1=C(C)N(Cc2ccccc2)C(=NCCc2ccccn2)N[C@H]1c1cccc(F)c1`, the result was inactive.

The values above are taken from PubChem BioAssay.
